B1: NELF-E aptamer (parent)
chain: CCCAACGACUGCCGAGCGAGAUUACGCUUGAGCGCCCCACUGAGGAUGCCCACGGGCGAUUGGGGCACGG

Consider 167 variants from the RNAGym collection of RNA variant scans (doi:10.1038/nmeth.2970).

In this data set the parent is B1. Kind of data set: HiTS-RAP. Conditions: with NELF-E (Drosophila). The procedure, abridged:
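Aptamer DNA templates carrying a T7 promoter and ter site were sequenced on an Illumina GAIIx flowcell, then transcribed in situ by T7 RNA polymerase and halted by GST-Tus (30 minutes, 37°C). Clusters were imaged after 30-minute room-temperature equilibration with NELF-E-mOrange at 0.064 to 1000 nM in HEPES binding buffer, and only the first binding curve was used. Intensities were normalised to sequencing intensity and averaged per sequence. Kd came from weighted Hill fits, keeping fits with variance below 1,000,000.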
As to C9U U10G, the Kd (in general, the equilibrium constant for the complex coming apart) is 5.19 nM.

Turning to C9G G44A, the Kd was 17.8 nM.

In the case of C9G G44U, the Kd amounted to 9.09 nM.

For the variant U10G U28G, the dissociation constant Kd was 6.52 nM.

Take U10G U28A: the Kd is 4.53 nM.

Take U10G U28C: the Kd was 8.85 nM.

On to U10G G55C, for which the dissociation constant (Kd) worked out at 7.54 nM.

Regarding U10G G55A, the Kd stood at 8.64 nM.

Take U10G G55U: the Kd was 6.13 nM.

Turning to U10G G54A, the Kd was 12 nM.

In the case of U10G G54U, the Kd was 6.86 nM.

In the case of U10A G16U, the Kd came out at 5.86 nM.

With U10G A21C, the Kd was found to be 4.39 nM.

Turning to U10G A21U, the dissociation constant (Kd) turned out to be 5.53 nM.

On to U10G A21G, for which the Kd is 5.45 nM.

Consider U10C U29C, for which the Kd worked out at 7.71 nM.

For the variant U10C U29G, the Kd turned out to be 6.02 nM.

Consider C9U A19G, for which the equilibrium dissociation constant (Kd) was 5.01 nM.

For the variant U10A U29C, the Kd turned out to be 5.24 nM.

On to U10A U29G, for which the Kd was determined as 5.61 nM.

Consider C9G G45A, for which the Kd stood at 35.6 nM.

In the case of C9G G45U, the Kd was found to be 5.69 nM.

For the variant U10C G64A, the dissociation constant Kd worked out at 9.5 nM.

As to C9G G54A, the Kd was determined as 17 nM.

For the variant C9G G54U, the Kd came out at 6.83 nM.

Turning to C9U G14U, the Kd amounted to 6.79 nM.

In the case of C9U G14A, the Kd turned out to be 6.66 nM.

In the case of G11A A39U, the dissociation constant (Kd) stood at 24.2 nM.

As for U10C C57U, the dissociation constant Kd worked out at 4.92 nM.

G11U A21G: the equilibrium dissociation constant (Kd) amounted to 7.69 nM.

With U10C U23G, the dissociation constant (Kd) was 5.12 nM.

Take C9U C13G: the Kd came out at 5.59 nM.

For the variant C9U C13U, the Kd was 5.14 nM.

G11A C12G: the Kd was 7.18 nM.

As for U10G C12G, the Kd turned out to be 5.4 nM.

With U10G C12A, the Kd was found to be 5.88 nM.

On to U10G C12U, for which the Kd turned out to be 4.41 nM.

C9U A24G: the Kd is 5.62 nM.

Regarding C9G U28G, the Kd was 6.8 nM.

Take C9G U28C: the Kd turned out to be 9.43 nM.

On to C9G U28A, for which the equilibrium dissociation constant (Kd) was found to be 5.64 nM.

For U10C, the Kd came out at 4.6 nM.

U10A: the Kd was determined as 4.9 nM.

For the variant U10G, the Kd worked out at 4.49 nM.

Consider C9G G62U, for which the Kd is 10 nM.

In the case of C9G G62A, the Kd is 26.9 nM.

As to C9G G55U, the Kd was found to be 8.84 nM.

With C9G G55A, the Kd was determined as 10.3 nM.

As to U10G C49U, the Kd was determined as 18.7 nM.

On to U10G C49A, for which the Kd turned out to be 20.2 nM.

On to U10G C49G, for which the Kd was determined as 7.15 nM.

With U10G C35G, the dissociation constant (Kd) stood at 6.33 nM.

Take U10G C35U: the Kd worked out at 16.3 nM.

On to U10G C35A, for which the Kd amounted to 7.32 nM.

As for U10G G14A, the Kd is 5.01 nM.

On to U10G G14C, for which the Kd worked out at 6.25 nM.

For the variant U10G G14U, the Kd was determined as 5.99 nM.

Turning to U10G C66G, the dissociation constant (Kd) came out at 4.43 nM.

Regarding U10G C66U, the Kd worked out at 4.66 nM.

U10G C66A: the Kd was found to be 5.44 nM.

Regarding U10G U47A, the Kd was found to be 10.8 nM.

Take U10G U47G: the Kd is 6.24 nM.

Turning to C9G C36U, the Kd worked out at 8.98 nM.

For the variant U10A C53U, the Kd is 5.03 nM.

As for C9G C38U, the Kd was 8.24 nM.

With U10G A52G, the Kd was found to be 4.22 nM.

U10G A52U: the Kd is 14.9 nM.

Take U10G A52C: the Kd is 5.8 nM.

Turning to U10G C51A, the dissociation constant (Kd) was 9.77 nM.

For the variant U10G C51G, the Kd is 4.43 nM.

Take U10G C51U: the Kd was 6.95 nM.

For the variant C9U U23G, the Kd was found to be 5.63 nM.

With U10G A43U, the Kd came to 75.2 nM.

Consider U10G A43C, for which the dissociation constant Kd turned out to be 75.8 nM.

In the case of U10G A43G, the dissociation constant Kd is 18.8 nM.

Take G11A A24G: the Kd was found to be 5.78 nM.

For C9G G65U, the Kd came to 7.11 nM.

As for C9G G65A, the Kd amounted to 4.83 nM.

Consider C9G G65C, for which the dissociation constant (Kd) turned out to be 16.4 nM.

Take U10G C37A: the dissociation constant Kd worked out at 14.8 nM.

U10G C37G: the Kd is 6.84 nM.

In the case of U10G C37U, the Kd was 12.2 nM.

On to U10G C33G, for which the Kd worked out at 5.96 nM.

As for U10G C33A, the Kd was 5.76 nM.

Take U10G C33U: the equilibrium dissociation constant (Kd) came to 5.07 nM.

On to G11A C17G, for which the Kd was 6.96 nM.

Turning to U10A A39G, the Kd is 11.6 nM.

Turning to C9G U29C, the Kd was 6.28 nM.

Turning to C9G U29G, the Kd was 5.58 nM.

Regarding C9G U29A, the Kd stood at 6.02 nM.

As to U10C G16U, the Kd amounted to 5.14 nM.

With U10C A19G, the Kd stood at 4.87 nM.

As to G11A A31G, the equilibrium dissociation constant (Kd) is 10.9 nM.

Regarding C9G U23G, the Kd was 5.35 nM.

As for C9G U23C, the Kd is 4.37 nM.

Take C9G U23A: the Kd was 6.12 nM.

In the case of U10A C12G, the Kd was found to be 6.47 nM.

As to U10A C57U, the Kd came to 5.96 nM.

On to C9U U22G, for which the Kd worked out at 5.55 nM.

In the case of U10A A31U, the dissociation constant Kd is 5.78 nM.

On to U10A A31G, for which the Kd came out at 9.84 nM.

With U10G C40U, the Kd stood at 63.9 nM.

U10G C40G: the equilibrium dissociation constant (Kd) came to 5.38 nM.

For U10C A67U, the Kd stood at 5.45 nM.

As for C9U G65U, the Kd came to 6.78 nM.

Take U10G A24G: the Kd amounted to 5.18 nM.

Regarding U10G A24U, the Kd worked out at 6.04 nM.

As to U10G A24C, the Kd was determined as 4.94 nM.

U10G A31U: the dissociation constant Kd is 5.87 nM.

U10G A31C: the Kd was determined as 6.21 nM.

As to U10G A31G, the Kd was determined as 6.79 nM.

Regarding U10G G20A, the dissociation constant (Kd) is 5.57 nM.

For U10G G20U, the equilibrium dissociation constant (Kd) came to 6.08 nM.

With U10G G45A, the equilibrium dissociation constant (Kd) amounted to 68.6 nM.

In the case of U10G G45U, the Kd was found to be 7.35 nM.

Take U10G A39U: the Kd came out at 24.6 nM.

In the case of U10G A39G, the Kd amounted to 10.1 nM.

Consider U10G A39C, for which the Kd is 19.7 nM.

Take C9G C51U: the Kd turned out to be 8.2 nM.

Turning to C9G C51A, the Kd turned out to be 8.9 nM.

For U10G U61G, the Kd was 8.63 nM.

Turning to U10G U61A, the Kd came out at 29.9 nM.

As for U10G A67C, the Kd was determined as 5.03 nM.

U10G A67U: the dissociation constant (Kd) turned out to be 6.91 nM.

With U10G A67G, the Kd amounted to 5.45 nM.

Consider U10G C38A, for which the Kd was found to be 39.8 nM.

Turning to U10G C38G, the equilibrium dissociation constant (Kd) is 7 nM.

For the variant U10G C38U, the Kd is 9.49 nM.

As for C9G G48A, the Kd was 8.11 nM.

Turning to U10A A15G, the dissociation constant Kd amounted to 3.62 nM.

With C9G U60C, the Kd was 11.4 nM.

As to C9G U60G, the Kd amounted to 6.72 nM.

On to G11A U29G, for which the Kd was found to be 6.58 nM.

For the variant U10A G11U, the Kd was 7.2 nM.

For the variant U10G C25A, the dissociation constant (Kd) was determined as 4.07 nM.

U10G C25G: the Kd is 5.26 nM.

For the variant U10G C25U, the Kd turned out to be 5.86 nM.

With G11A A67U, the Kd stood at 6.87 nM.

Regarding G11A A19G, the Kd amounted to 6.92 nM.

Take C9G C17G: the Kd is 5.43 nM.

With C9G C17U, the dissociation constant (Kd) was determined as 4.67 nM.

For the variant C9U U41G, the Kd was 5.98 nM.

For the variant U10A U23C, the Kd stood at 5.46 nM.

Turning to U10A U23G, the Kd is 5.54 nM.

Take U10G G64C: the Kd turned out to be 6.95 nM.

As for U10G G64A, the Kd was found to be 7.4 nM.

Take U10G G64U: the Kd was 7.3 nM.

Regarding U10G G30U, the Kd turned out to be 5.29 nM.

As for U10G G30A, the Kd was 4.59 nM.

For the variant U10G G30C, the Kd is 5.8 nM.

Consider C9G G26U, for which the Kd was 8.09 nM.

C9G G26A: the Kd worked out at 5.39 nM.

With C9G C57U, the Kd was found to be 7.56 nM.

In the case of U10G C57U, the Kd is 5.61 nM.

As for U10G C57A, the dissociation constant (Kd) worked out at 11.8 nM.

For the variant U10G C57G, the Kd is 7.81 nM.

U10G C17G: the Kd is 4.78 nM.

As for U10G C17A, the Kd came to 5.07 nM.

Regarding U10G C17U, the Kd was determined as 4.88 nM.

For C9G G30U, the Kd is 6.64 nM.

C9G G30A: the Kd was found to be 4.33 nM.

In the case of C9U G11U, the Kd was found to be 5.56 nM.

With C9U G20U, the Kd was determined as 7.82 nM.

Take C9G C50U: the dissociation constant Kd turned out to be 13.5 nM.

With C9G C50A, the Kd was 23.5 nM.

With C9G C50G, the dissociation constant (Kd) amounted to 7.4 nM.

Consider G11A U23G, for which the Kd came to 5.54 nM.
